pIC50, pKi: −log10 of the molar value.
biological target: T1, Gonadotropin-releasing hormone receptor (Homo sapiens, UniProt P30968); experiment: Antagonist activity at N-terminal FLAG-tagged human full-length GnRHR expressed in HEK293T cells assessed as inhibition of GnRH-induced calcium mobilization preincubated for 15 mins followed by agonist addition by FLIPR assay; assay type: functional, cell-based; conditions: not given
T1 sequence (P30968 whole entry): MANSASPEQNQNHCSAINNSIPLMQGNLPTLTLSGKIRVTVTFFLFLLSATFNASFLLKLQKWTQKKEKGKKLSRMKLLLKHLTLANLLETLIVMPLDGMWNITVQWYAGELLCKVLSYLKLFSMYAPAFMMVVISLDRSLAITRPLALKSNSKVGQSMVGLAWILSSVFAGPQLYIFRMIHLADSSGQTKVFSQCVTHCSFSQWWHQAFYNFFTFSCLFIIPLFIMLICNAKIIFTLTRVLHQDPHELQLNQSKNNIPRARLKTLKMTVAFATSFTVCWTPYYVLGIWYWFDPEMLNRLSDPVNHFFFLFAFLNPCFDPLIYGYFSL

Q: With `CC(C)(C)c1ccc(-c2nc3c(N4CCN(Cc5cn(-c6ccc(F)cc6)nn5)CC4)cccc3[nH]2)cc1` as the molecule, how does the pIC50 read?
A: 4.70

Q: What about the pKi of the same molecule?
A: 6.39

Q: With `CC(C)(C)c1ccc(-c2nc3c(N4CCN(Cc5cn([C@@H]6O[C@H](CO)[C@@H](O)[C@H](O)[C@H]6O)nn5)CC4)cccc3[nH]2)cc1` as the molecule, how does the pIC50 read?
A: < 5.00

Q: What about the pKi of the same molecule?
A: < 6.00

Q: What does the source list for `CC(C)(C)c1ccc(-c2nc3c(N4CCN(CCF)CC4)cccc3[nH]2)cc1`?
A: pIC50: 4.90; pKi: 6.60

Q: With `CC(C)(C)c1ccc(-c2nc3c(N4CCN(Cc5cn(CCF)nn5)CC4)cccc3[nH]2)cc1` as the molecule, how does the pIC50 read?
A: 6.10

Q: What about the pKi of the same molecule?
A: 7.86

Q: With `CC(C)(C)c1ccc(-c2nc3c(N4CCN(Cc5cn(-c6nc7ccccc7[nH]6)nn5)CC4)cccc3[nH]2)cc1` as the molecule, how does the pIC50 read?
A: 5.30

Q: And the pKi?
A: 6.98

Q: With `CC(=O)N[C@@H]1[C@@H](OC(C)=O)[C@H](OC(C)=O)[C@@H](COC(C)=O)O[C@H]1n1cc(CN2CCN(c3cccc4[nH]c(-c5ccc(C(C)(C)C)cc5)nc34)CC2)nn1` as the molecule, how does the pIC50 read?
A: 5.10

Q: And the pKi?
A: 6.80

Q: What does the source list for `C#CCN1CCN(c2cccc3[nH]c(-c4ccc(C(C)(C)C)cc4)nc23)CC1`?
A: pIC50: 4.70; pKi: 6.40

Q: With `CC(C)(C)OC(=O)N[C@@H](Cn1cc(CN2CCN(c3cccc4[nH]c(-c5ccc(C(C)(C)C)cc5)nc34)CC2)nn1)C(=O)O` as the molecule, how does the pIC50 read?
A: 5.00

Q: What about the pKi of the same molecule?
A: 6.73

Q: With `COc1cc(OC)c(NC(=O)c2ccc(Cc3cc4c(cc3C)C(C)(C)CCC4(C)C)o2)c(OC)c1` as the molecule, how does the pIC50 read?
A: 6.00

Q: And the pKi?
A: 7.72

Q: With `CC(C)(C)c1ccc(-c2nc3c(N4CCN(Cc5cccc6nccnc56)CC4)cccc3[nH]2)cc1` as the molecule, how does the pIC50 read?
A: 6.20

Q: And the pKi?
A: 7.91

system: not listed separately; experiment: Thermodynamic solubility of compound in simulated gastric fluid at pH 1.2 after 24 hrs by LC-QTOFMS analysis; assay type: physicochemical; conditions: simulated gi fluid, pH 1.2, 24 h
Outline: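 Solid sample was suspended in 450 uL of buffer to about 2 mg/mL and shaken at 200 RPM for 24 h at ambient temperature (22.6-25.0 °C). The suspension was filtered, and the filtrate was diluted as needed (undiluted up to 10000x). Filtrate was quantified by LC-QTOFMS against a calibration curve prepared from a 10 mM DMSO stock. Two reference standards were run in triplicate in each medium.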

Q: Which Therm_solubility does the source give for `CC(C)(C)c1ccc(-c2nc3c(N4CCN(Cc5cn(CCF)nn5)CC4)cccc3[nH]2)cc1` here?
A: 2.098 µg/mL

— ChEMBL document CHEMBL4261559, “Small molecule piperazinyl-benzimidazole antagonists of the gonadotropin-releasing hormone (GnRH) receptor” (Medchemcomm, 2017)
